Screening results: PubChem, The Scripps Research Institute Molecular Screening Center
Shown are actives, neighbours in structure and some others; about 3.4% of the full set was active somewhere.
TAAR1 antagonist: human TAAR1 antagonists, primary screen, Fluo-8 calcium fluorescence, CHO RD-HGA16 cells | antagonist | inhibition, % at 3 µM | 1.5% of 360,000 active | Trace amine-associated receptor 1 (Homo sapiens), Q96RJ0;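 active = inhibition above a per-plate cutoff, the mean inhibition of test compounds on that plate plus 3 SD, cut at about 49% in these data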;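 note: 0% = DMSO plus EC80 beta-PEA response and 100% = DMSO alone without agonist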
Target sequence (Q96RJ0 whole entry, looked up): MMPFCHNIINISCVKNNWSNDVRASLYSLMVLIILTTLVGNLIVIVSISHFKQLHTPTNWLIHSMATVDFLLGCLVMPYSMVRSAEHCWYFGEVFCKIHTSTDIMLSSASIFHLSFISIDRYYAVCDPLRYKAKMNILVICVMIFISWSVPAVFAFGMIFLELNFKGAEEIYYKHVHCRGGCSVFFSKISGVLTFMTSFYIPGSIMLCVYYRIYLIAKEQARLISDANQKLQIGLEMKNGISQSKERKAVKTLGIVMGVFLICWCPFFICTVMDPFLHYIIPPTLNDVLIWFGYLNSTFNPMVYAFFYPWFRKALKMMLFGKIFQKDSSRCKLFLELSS
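test system = CHO RD-HGA16 cells bearing hTAAR1 | replication = singlicate | controls = DMSO-only wells and EC80 β-PEA-stimulated wells | reagent = EC80 β-phenethylamine stimulus | read-out basis = percent inhibition of PEA-evoked calcium signal, max/basal emission ratio | schedule = seeding 17-24 h prior, 75-min 37 °C, 30-min RT dye loading | signal = kinetic Fluo-8 calcium fluorescence measurement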
M1 antag: human M1 muscarinic receptor antagonists, primary screen, CHO-K1 cells, Fluo-8 calcium fluorescence, 1536-well | CHO-K1 hM1, ACh EC80 antagonist | inhibition, % at 3 µM | 1.3% of 360,000 active | AID 588852, 2011;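 active = percent inhibition above its own plate's cutoff, namely the mean of that plate's compound wells plus 3 SD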;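 note: peak over basal fluorescence ratio during 140 s after agonist addition; 0% = ACh EC80 plus DMSO and 100% = DMSO alone without agonist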
Target sequence (P11229 whole entry, looked up): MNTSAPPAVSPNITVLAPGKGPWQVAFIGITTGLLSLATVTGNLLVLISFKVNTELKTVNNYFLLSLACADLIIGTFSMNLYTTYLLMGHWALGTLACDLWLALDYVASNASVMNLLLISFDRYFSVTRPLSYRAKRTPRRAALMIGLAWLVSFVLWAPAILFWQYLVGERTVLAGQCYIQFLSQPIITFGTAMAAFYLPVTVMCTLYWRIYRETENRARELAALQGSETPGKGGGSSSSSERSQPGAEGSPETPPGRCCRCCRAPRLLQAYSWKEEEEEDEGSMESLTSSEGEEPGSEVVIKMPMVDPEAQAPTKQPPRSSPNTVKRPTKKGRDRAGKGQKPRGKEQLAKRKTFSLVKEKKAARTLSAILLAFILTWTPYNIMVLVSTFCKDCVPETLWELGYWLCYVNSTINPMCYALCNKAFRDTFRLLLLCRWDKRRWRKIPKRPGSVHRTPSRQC
TAAR1 ag: human TAAR1 agonists, primary screen, Fluo-8 calcium fluorescence, CHO RD-HGA16 cells; Trace amine-associated receptor 1 (Homo sapiens), Q96RJ0; vehicle wells 0%, saturating PEA agonist 100%; activation, % at 3 µM; 0.99% of 360,000 active;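 active = activation above the mean activation of all test compounds in the run plus 3 SD, cut at about 38% in these data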
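System: CHO RD-HGA16 cells carrying human TAAR1 plus Gα16; Incubation: 17-24 h seeding, 75 min 37 °C dye, 30 min RT; Measured by: Fluo-8 fluorescence, 5 s baseline then 140 s kinetic read; Control set: DMSO and PEA EC100; Replication: single well for each compound.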
CHRM1 agonist: human M1 muscarinic receptor agonists, primary screen, Fluo-8 calcium fluorescence, CHO-K1 cells, HTS; Muscarinic acetylcholine receptor M1 (Homo sapiens), P11229; CHO-K1 hM1, agonist mode; 0% DMSO, 100% acetylcholine EC100; activation, % at 3 µM; 0.33% of 360,000 active; AID 588814, 2011;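 active = activation above the run's mean compound activation plus 3 SD, cut at about 16% in these data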;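 note: peak over basal fluorescence ratio within a 140 s kinetic read after compound addition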
CHRM1 PAM: human M1 muscarinic receptor positive allosteric modulators, primary screen, CHO-K1 cells, Fluo-8 calcium fluorescence, 1536-well. Muscarinic acetylcholine receptor M1 (Homo sapiens), P11229. CHO-K1 hM1, ACh EC20; 0% = ACh EC20, 100% = maximal ACh. activation, % at 3 µM. 0.088% of 360,000 active; in the data active = activation above about 19%, passing the limit was not always enough
nonsel antag count: nonselective antagonists in TAAR1 counter-screen cells, counter-screen for hTAAR1 antagonist project, cell-based, fluorescence, calcium; inhibition, % at 3 µM; counterscreen cell line, antagonist mode; 77% of 2,400 active; shares compounds with TAAR1 antagonist; in the data active = inhibition above about 22%;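 note: CHO-Ga16 host cells stimulated with ATP at an EC80 level; 0% = agonist EC80 plus vehicle and 100% = vehicle without agonist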
TAAR1 ant conf: human TAAR1 antagonists, retest of hits, confirmation, cell-based, fluorescence; shares compounds with TAAR1 antagonist; TAAR1-expressing cells, fluorescence antagonist read-out; inhibition, % at 3 µM; 40% of 2,400 active; AID 651785, 2012; in the data active = inhibition above about 49%;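 note: CHO-Ga16 host cells challenged with agonist PEA near its EC80; 0% = agonist at EC80 plus vehicle and 100% = vehicle with no agonist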
Ga16 nonsel ag: calcium activation in Ga16-expressing cells, counter-screen for TAAR1 antagonist project, cell-based, fluorescence | shares compounds with TAAR1 antagonist | agonist counterscreen | activation, % at 3 µM | 18% of 2,400 active | AID 651953, 2012; in the data active = activation above about 12%;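 note: 0% = vehicle wells and 100% = saturating stimulus response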
TAAR1 ag counter: TAAR1 activation by candidate antagonists – cell-based, fluorescence, counter-screen for TAAR1 antagonist project | AID 651955, 2012 | 2% of 2,400 active | shares compounds with TAAR1 antagonist | activation, % at 3 µM | hTAAR1 cell line, agonist mode; in the data active = activation above about 37%;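 note: CHO cells stably expressing TAAR1 with calcium dye readout; 0% = DMSO vehicle and 100% = full agonist response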
Numbers without * were called inactive; x = not tested or not shown.

SMILES | TAAR1 antagonist | M1 antag | TAAR1 ag | CHRM1 agonist | CHRM1 PAM | nonsel antag count | TAAR1 ant conf | Ga16 nonsel ag | TAAR1 ag counter
CN(CC(=O)Nc1cccc(F)c1)C(=O)c1ccc(C2SCCS2)cc1 | 13.3 | -3.4 | 2.3 | 3.2 | 4.7 | x | x | x | x
Cc1cc(N2CCN(C(=O)OC(C)(C)C)C[C@H]2C)ccc1N1CC[C@@H](O)C1 | -11.3 | x | 4.7 | x | x | x | x | x | x
CCS(=O)(=O)N1Cc2ccccc2CC1C(=O)Nc1nnc(SCc2ccc(C#N)cc2)s1 (stereo unspecified) | 67.7* | 19.6 | 25.6 | -2.9 | -16.6 | 33.8* | 56.4* | 12.1* | 13.1
O=C(Nc1ccc2cn[nH]c2c1)c1ccc(Cl)c(S(=O)(=O)N2CCOCC2)c1 | 34.8 | -4.8 | 12.6 | -1.8 | -0.6 | x | x | x | x
Cc1cc(S(=O)(=O)NC(=O)[C@H]2O[C@@H](n3ccc(=O)[nH]c3=O)[C@H](O)[C@@H]2O)ccc1Br | -18.6 | x | 7.6 | x | x | x | x | x | x
COc1ccccc1CC(=O)Nc1nc(-c2ccc(F)c(F)c2)cs1 | 51.1* | 9.8 | -0.7 | -5.7 | -14.3 | 22.2* | 40.4 | 9.5 | 13.3
Cc1ccccc1OCC(=O)NNC(=O)C1CCN(c2ncnc3sc(C)c(C)c23)CC1 | 69.9* | 7.4 | 24.5 | 3.0 | -9.2 | 38.8* | 56.5* | 13.5* | 29.9
CCOC(=O)N1CCN(C(=O)C[C@@H]2C[C@@]3(C(=O)OC)CC(C)(C)CC=C3N(CCc3ccc(OC)c(OC)c3)C2=O)CC1 | 11.0 | x | 2.1 | x | x | x | x | x | x
Cc1ccc(C(=O)Nc2cccc(-c3ccc(N4CCOCC4)nn3)c2)cc1[N+](=O)[O-] | 59.9* | 17.2 | 12.7 | -4.0 | -10.4 | 21.4 | 45.0 | 8.1 | 5.2
CCN=C1NC(c2ccccc2C(F)(F)F)C(C(=O)OC)=C(C)N1Cc1ccc(C(F)(F)F)cc1 (stereo unspecified) | 9.6 | x | 11.8 | x | x | x | x | x | x
COC(=O)C1=C(C)N(Cc2cccc(C(F)(F)F)c2)C(=NCc2ccc(OC)cc2)NC1c1ccccc1C(F)(F)F (stereo unspecified) | 5.7 | x | 5.7 | x | x | x | x | x | x
O=C(CN1CCN(Cc2ccc3c(c2)OCO3)CC1)Nc1ccc2c(c1)OCO2 | -10.7 | -12.3 | 17.9 | -6.3 | 5.6 | x | x | x | x
CCN(CC)c1ccc(C(=O)NNC(=O)C2CCN(c3ncnc4sc(C)c(C)c34)CC2)cc1 | 56.1* | -4.4 | 8.1 | 7.6 | 10.7 | 25.9* | 34.9 | 7.6 | 14.8
Cc1cccc(C(=O)NN2C(=O)C3C(c4ccccc4)C=CC(c4ccccc4)C3C2=O)c1 (stereo unspecified) | 91.6* | 89.1* | 24.3 | 3.4 | -22.0 | 53.5* | 59.5* | 13.6* | 9.2
CCN(CC)S(=O)(=O)c1cccc(C(=O)OCC(=O)c2ccc3c(c2)NC(=O)CO3)c1 | 71.2* | 32.6 | 19.3 | -3.4 | -27.3 | 42.5* | 61.4* | 15.3* | 12.1
C#CCOc1ccccc1C(=O)NNc1ccc([N+](=O)[O-])cc1[N+](=O)[O-] | 18.5 | x | 2.3 | x | x | x | x | x | x
CCc1cc(=O)oc2cc(C)cc(OCC(=O)NCCc3c[nH]c4ccccc34)c12 | 68.8* | 13.4 | 5.0 | -4.3 | -13.8 | 29.1* | 39.8 | 5.9 | 0.7
CN(C)S(=O)(=O)c1cc(NC(=O)CNCCN2CCOCC2)ccc1Cl | 104.5* | -17.2 | 0.4 | -2.5 | 9.5 | 8.1 | -3.4 | 3.1 | 5.2
O=C(CSc1nc2c(c(=O)[nH]1)CCC2)Nc1ccccc1Cl | 11.1 | -15.2 | -1.1 | -1.7 | 9.8 | x | x | x | x
Cc1c(C(=O)NCC2COc3ccccc3O2)oc2ccc(S(=O)(=O)N3CC(C)CC(C)C3)cc12 (stereo unspecified) | -10.0 | 13.5 | 12.0 | -3.5 | -8.8 | x | x | x | x
CCN=C1SC(C(=O)Nc2ccccc2)CC(=O)N1CC (stereo unspecified) | 65.2* | 20.0 | 21.0 | -3.2 | -10.1 | 31.0* | 53.5* | 9.4 | 10.2
COc1ccc(/C=N/Nc2ccc([N+](=O)[O-])cc2)cc1Cn1cc([N+](=O)[O-])cn1 | 55.4* | -9.6 | 10.1 | -4.6 | -1.5 | 25.8* | 28.2 | 6.1 | 4.2
O=C(OCC(=O)N(Cc1ccccc1)Cc1ccccc1)c1cccc(O)c1 | 63.1* | -7.8 | 7.1 | -1.3 | 6.4 | 26.4* | 39.9 | 2.2 | 1.9
COc1ccnc(Oc2ccccc2)c1C(=O)N/C=N/OCc1ccccc1 | 31.6 | 4.2 | 16.7 | 4.3 | -2.8 | x | x | x | x
CC(=O)N(C)c1ccc(NC(=O)Nc2ccccc2C)cc1 | 3.5 | -1.9 | 3.4 | -2.3 | -0.6 | x | x | x | x
SMILES | TAAR1 antagonist | M1 antag | TAAR1 ag | CHRM1 agonist | CHRM1 PAM | nonsel antag count | TAAR1 ant conf | Ga16 nonsel ag | TAAR1 ag counter
CC(=O)c1ccc(Nc2nc(-c3ccccc3)nc3ccccc23)cc1 | 23.7 | -9.3 | 3.5 | -3.0 | 4.6 | x | x | x | x
COc1ccc(NC(=O)CCc2nnc3ccc(N4CCN(c5cccc(OC)c5)CC4)nn23)cc1 | 63.2* | 7.0 | 8.8 | -0.8 | -5.2 | 22.6* | 39.1 | 8.7 | 13.8
CCCCn1c(O)c(N=NC(=O)c2ccco2)c2ccccc21 | 52.0* | 5.0 | 11.6 | -3.3 | -9.2 | 15.0 | 36.6 | 6.9 | 13.3
CC(C)[C@H](NC(=O)OCc1ccccc1)C(=O)OCC(=O)c1ccccc1 | -3.5 | -6.4 | 1.1 | -4.6 | 4.5 | x | x | x | x
CCCCc1c(-c2ccccc2OC)ncn1Cc1cccc(F)c1 | -13.9 | x | 1.1 | x | x | x | x | x | x
Cc1cccc(C)c1-n1nnnc1C(c1ccccc1OC(F)(F)F)N1CCN(C/C=C/c2ccccc2)CC1 (stereo unspecified) | -49.8 | -0.2 | 0.0 | -2.8 | -9.8 | x | x | x | x
